Each structure is given as a SMILES string. The source made the active and inactive calls. The calls are words filed in the database; no cut-off is given here.

Here are results for 46 compounds from ChEMBL document CHEMBL4837214, “Design, synthesis, and biological evaluation of novel tetrahydroprotoberberine derivatives to reduce SREBPs expression for the treatment of hyperlipidemia” (Eur J Med Chem, 2021).

In one assay the test system is HepG2. Put plainly: Down regulation of intracellular TC level in human HepG2 cells at 10 uM measured after 24 hrs. Format: functional, cell-based. An outline of the steps:
(§1)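 HepG2 cells grown in six-well plates and exposed 24 h to compound at […]. Cells collected in PBS and sonicated (5 s on, 10 s off, 60 s total). Total cholesterol or triglyceride measured with a colorimetric determination kit.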
As for `COc1cc2c(cc1OC)C1Cc3ccc(OC)c(OS(=O)(=O)c4c(C(C)C)cc(C(C)C)cc4C(C)C)c3CN1CC2` (centres undefined), the outcome was Active.

For the compound `COc1cc2c(cc1OC)C1Cc3ccc(OC)c(OC(=O)C4CC4)c3CN1CC2` (centres undefined), the result was Active.

For the compound `CCCOc1c(OC)ccc2c1CN1CCc3cc4c(cc3C1C2)OCO4` (centres undefined), the outcome was Active.

Regarding `COc1ccc2c(c1OCc1ccc([N+](=O)[O-])cc1)CN1CCc3cc4c(cc3C1C2)OCO4` (centres undefined), the outcome was Active.

For another assay, the system named is HepG2. Nature of the assay: Down regulation of intracellular TG level in human HepG2 cells at 10 uM measured after 24 hrs. Format: functional, cell-based. An outline of the steps: as §1
For `COc1cc2c(cc1OC)C1Cc3ccc(OC)c(OS(=O)(=O)c4c(C(C)C)cc(C(C)C)cc4C(C)C)c3CN1CC2` (centres undefined), the outcome was Active.

Take `COc1cc2c(cc1OC)C1Cc3ccc(OC)c(OC(=O)C4CC4)c3CN1CC2` (centres undefined): the result was Active.

In the case of `CCCOc1c(OC)ccc2c1CN1CCc3cc4c(cc3C1C2)OCO4` (centres undefined), the result was Active.

Turning to `CCCCOc1c(OC)ccc2c1CN1CCc3cc4c(cc3C1C2)OCO4` (centres undefined), the outcome was Active.

In the case of `COc1ccc2c(c1OCc1ccc([N+](=O)[O-])cc1)CN1CCc3cc4c(cc3C1C2)OCO4` (centres undefined), the result was Active.

In a further assay the test system is HepG2. Put plainly: Cytotoxicity against human HepG2 cells assessed as reduction in cell viability at 10 uM after 24 hrs by CCK8 assay. Format: functional. (Tetrazolium dyes change colour on reduction, which living cells bring about.)
On to `COc1ccc2c(c1OC(=O)C1CC1)CN1CCc3cc4c(cc3C1C2)OCO4` (centres undefined), for which the Activity worked out at 90.7%.

For the compound `COc1cc2c(cc1OC)C1Cc3ccc(OC)c(OS(=O)(=O)c4ccccc4[N+](=O)[O-])c3CN1CC2` (centres undefined), the Activity was 84.8%.

For the compound `COc1ccc2c(c1OS(=O)(=O)c1ccc(Cl)c([N+](=O)[O-])c1)CN1CCc3cc4c(cc3C1C2)OCO4` (centres undefined), the Activity was determined as 93.4%.

As for `COc1cc2c(cc1OC)C1Cc3ccc(OC)c(OS(=O)(=O)c4ccc(Br)cc4)c3CN1CC2` (centres undefined), the Activity turned out to be 86.5%.

As to `COc1cc2c(cc1OC)C1Cc3ccc(OC)c(OC(=O)C(C)(C)CCl)c3CN1CC2` (centres undefined), the Activity was determined as 91.2%.

Regarding `COc1ccc2c(c1OC(=O)c1cccc(C)c1)CN1CCc3cc4c(cc3C1C2)OCO4` (centres undefined), the Activity was 90.1%.

In the case of `COc1cc2c(cc1OC)C1Cc3ccc(OC)c(OC(=O)c4ccc(F)cc4)c3CN1CC2` (centres undefined), the Activity turned out to be 95.1%.

As for `COc1cc2c(cc1OC)C1Cc3ccc(OC)c(OC(=O)C45CC6CC(CC(C6)C4)C5)c3CN1CC2` (centres undefined), the Activity worked out at 99.3%.

For the compound `COc1cc2c(cc1OC)C1Cc3ccc(OC)c(OC(=O)c4ccco4)c3CN1CC2` (centres undefined), the Activity is 80.9%.

Take `C/C=C/C(=O)Oc1c(OC)ccc2c1CN1CCc3cc4c(cc3C1C2)OCO4` (centres undefined): the Activity amounted to 84.3%.

Turning to `COc1cc2c(cc1OC)C1Cc3ccc(OC)c(OS(=O)(=O)c4c(C(C)C)cc(C(C)C)cc4C(C)C)c3CN1CC2` (centres undefined), the Activity came out at 91.1%.

As to `COc1ccc2c(c1OC(=O)C1CCCCC1)CN1CCc3cc4c(cc3C1C2)OCO4` (centres undefined), the Activity turned out to be 90.7%.

On to `COc1cc2c(cc1OC)C1Cc3ccc(OC)c(OC(=O)c4ccc(CCl)cc4)c3CN1CC2` (centres undefined), for which the Activity is listed as 88.3%.

Regarding `C/C=C/C(=O)Oc1c(OC)ccc2c1CN1CCc3cc(OC)c(OC)cc3C1C2` (centres undefined), the Activity is given as 81.7%.

Turning to `COc1cc2c(cc1OC)C1Cc3ccc(OC)c(OC(=O)C4CC4)c3CN1CC2` (centres undefined), the Activity worked out at 91.2%.

For the compound `CCCS(=O)(=O)Oc1c(OC)ccc2c1CN1CCc3cc(OC)c(OC)cc3C1C2` (centres undefined), the Activity amounted to 80.2%.

With `COc1ccc2c(c1OS(=O)(=O)c1c(C)cc(C)cc1C)CN1CCc3cc4c(cc3C1C2)OCO4` (centres undefined), the Activity is 80.7%.

For `CCCOc1c(OC)ccc2c1CN1CCc3cc4c(cc3C1C2)OCO4` (centres undefined), the Activity was determined as 101.5%.

`CCS(=O)(=O)Oc1c(OC)ccc2c1CN1CCc3cc(OC)c(OC)cc3C1C2` (centres undefined): the Activity is listed as 87.7%.

In the case of `CCCCOc1c(OC)ccc2c1CN1CCc3cc4c(cc3C1C2)OCO4` (centres undefined), the Activity was 98.1%.

As for `CCOc1c(OC)ccc2c1CN1CCc3cc4c(cc3C1C2)OCO4` (centres undefined), the Activity came out at 87.7%.

As to `COc1cc2c(cc1OC)C1Cc3ccc(OC)c(OC(=O)c4cccc(Br)c4)c3CN1CC2` (centres undefined), the Activity was found to be 80.2%.

`CCOc1ccccc1C(=O)Oc1c(OC)ccc2c1CN1CCc3cc4c(cc3C1C2)OCO4` (centres undefined): the Activity was 96%.

Take `C=C(C)C(=O)Oc1c(OC)ccc2c1CN1CCc3cc(OC)c(OC)cc3C1C2` (centres undefined): the Activity amounted to 95.4%.

Turning to `COc1ccc2c(c1OC(=O)C13CC4CC(CC(C4)C1)C3)CN1CCc3cc4c(cc3C1C2)OCO4` (centres undefined), the Activity amounted to 80.2%.

Turning to `COc1ccc2c(c1OC(=O)c1ccco1)CN1CCc3cc4c(cc3C1C2)OCO4` (centres undefined), the Activity came out at 83.9%.

For the compound `COc1cc2c(cc1OC)C1Cc3ccc(OC)c(OS(=O)(=O)c4c(C)cc(C)cc4C)c3CN1CC2` (centres undefined), the Activity is 73.3%.

For `CCOc1ccccc1C(=O)Oc1c(OC)ccc2c1CN1CCc3cc(OC)c(OC)cc3C1C2` (centres undefined), the Activity is 84.6%.

For `COc1ccc2c(c1OS(=O)(=O)c1ccccc1[N+](=O)[O-])CN1CCc3cc4c(cc3C1C2)OCO4` (centres undefined), the Activity is reported as 88.8%.

Consider `COc1cc2c(cc1OC)C1Cc3ccc(OC)c(OS(=O)(=O)c4ccc(F)cc4)c3CN1CC2` (centres undefined), for which the Activity is recorded as 93.4%.

As to `COc1ccc2c(c1OS(=O)(=O)c1cc(C)ccc1C)CN1CCc3cc4c(cc3C1C2)OCO4` (centres undefined), the Activity is recorded as 84.5%.

Turning to `CCCC(CCC)C(=O)Oc1c(OC)ccc2c1CN1CCc3cc(OC)c(OC)cc3C1C2` (centres undefined), the Activity was 97.9%.

On to `COc1ccc2c(c1OS(=O)(=O)c1ccc(F)cc1)CN1CCc3cc4c(cc3C1C2)OCO4` (centres undefined), for which the Activity came out at 86.8%.

`COc1ccc2c(c1OS(=O)(=O)c1cccs1)CN1CCc3cc4c(cc3C1C2)OCO4` (centres undefined): the Activity amounted to 93.4%.

For the compound `COc1ccc2c(c1OC(=O)c1cccc(Br)c1)CN1CCc3cc4c(cc3C1C2)OCO4` (centres undefined), the Activity is recorded as 85%.

Turning to `COc1ccc2c(c1OS(=O)(=O)c1c(C(C)C)cc(C(C)C)cc1C(C)C)CN1CCc3cc4c(cc3C1C2)OCO4` (centres undefined), the Activity came out at 92.8%.

Consider `COc1cc2c(cc1OC)C1Cc3ccc(OC)c(OS(=O)(=O)c4cccs4)c3CN1CC2` (centres undefined), for which the Activity is reported as 89.2%.

For the compound `COc1ccc2c(c1OC(=O)C(C)(C)CCl)CN1CCc3cc4c(cc3C1C2)OCO4` (centres undefined), the Activity was 99.6%.

Consider `COc1cc2c(cc1OC)C1Cc3ccc(OC)c(OC(=O)c4cccc(C)c4)c3CN1CC2` (centres undefined), for which the Activity worked out at 84.3%.

Regarding `COc1cc2c(cc1OC)C1Cc3ccc(OC)c(OC(=O)C4CCCCC4)c3CN1CC2` (centres undefined), the Activity came out at 85.5%.

Consider `COc1ccc2c(c1OC(=O)c1ccc(CCl)cc1)CN1CCc3cc4c(cc3C1C2)OCO4` (centres undefined), for which the Activity amounted to 97.8%.

Regarding `COc1cc2c(cc1OC)C1Cc3ccc(OC)c(OS(=O)(=O)c4cc(C)ccc4C)c3CN1CC2` (centres undefined), the Activity amounted to 81.4%.

In the case of `COc1ccc2c(c1OCc1cc(F)ccc1F)CN1CCc3cc4c(cc3C1C2)OCO4` (centres undefined), the Activity is on record as 87.7%.

Regarding `COc1cc2c(cc1OC)C1Cc3ccc(OC)c(OS(=O)(=O)c4ccc(Cl)c([N+](=O)[O-])c4)c3CN1CC2` (centres undefined), the Activity is reported as 94.7%.

In the case of `COc1ccc2c(c1OC(=O)c1ccc(F)cc1)CN1CCc3cc4c(cc3C1C2)OCO4` (centres undefined), the Activity is given as 85.6%.
